In ChEMBL document CHEMBL1133665, “Secondary amides of (R)-3,3,3-trifluoro-2-hydroxy-2-methylpropionic acid as inhibitors of pyruvate dehydrogenase kinase” (J Med Chem, 2000):
The source made the active and inactive calls. The rule behind the calls is not given here.

molecular target: Pyruvate dehydrogenase kinase (Rattus norvegicus, UniProt Q63065+A6IPZ9+Q64536+O54937); experiment: Inhibitory activity tested against Pyruvate Dehydrogenase Kinase (PDHK) receptor from rats.; format: protein assay
Summary of the method: (§1)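 Commercial PDH complex used as the kinase-containing preparation. PDHK inhibition read spectrophotometrically as NADH production at 340 nm, measured with and without ATP. IC50 ± standard error, from purified substances.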

Row | SMILES | IC50
1 | CCC(O)(C(=O)Nc1ccccc1Cl)C(F)(F)F (stereo not drawn) | 20 µM
2 | C[C@@](O)(C(=O)Nc1ccccc1Cl)C(F)(F)F | 0.3 µM
3 | O=C(N1CCC(Cc2ccccc2)CC1)C1(O)CC1 | 260 µM
4 | CN(C)C(=O)N1CCC(Cc2ccccc2)CC1 | 416 µM
5 | C[C@@](O)(C(=O)N1CCN(/C(=N/C#N)Oc2ccccc2)CC1)C(F)(F)F | 6 µM
6 | C[C@](O)(C(=O)NC1C2CC3CC(C2)CC1C3)C(F)(F)F (stereo partly drawn) | 11 µM
7 | CC(O)C(=O)N1CCC(Cc2ccccc2)CC1 (stereo not drawn) | 310 µM
8 | C/N=C(\S)N1CC=C(C(C)(C)C)CC1 | 180 µM
9 | C/N=C(/S)N1CCC(Cc2ccccc2)CC1 | 560 µM
10 | O=C(N1CCC(Cc2ccccc2)CC1)C(Cl)(Cl)Cl | 30 µM
11 | C[C@@](O)(C(=O)NC1C2CC3CC(C2)CC1C3)C(F)(F)F (stereo partly drawn) | 0.3 µM
12 | C[C@@H]1CN(S(=O)(=O)c2cccc3ccccc23)[C@@H](C)CN1C(=O)[C@@](C)(O)C(F)(F)F | 49 µM
13 | C[C@@H]1CN(C(=O)[C@@](C)(O)C(F)(F)F)[C@@H](C)CN1C(=O)c1ccc(C(=O)c2ccccc2)cc1 | 0.0198 µM
14 | COC(=O)N1CCC(Cc2ccccc2)CC1 | 1000 µM
15 | C[C@](O)(C(=O)Nc1ccccc1Cl)C(F)(F)F | 9.8 µM
16 | O=C(NC1C2CC3CC(C2)CC1C3)C1(O)CC1 (stereo not drawn) | 15 µM
17 | CCC(C)(O)C(=O)Nc1ccccc1Cl (stereo not drawn) | 23 µM
18 | CC(C)(O)C(=O)Nc1ccccc1Cl | 5 µM
19 | CC(Cl)C(=O)N1CCC(Cc2ccccc2)CC1 (stereo not drawn) | 2.6 µM
20 | CCC(O)(C(=O)NC1C2CC3CC(C2)CC1C3)C(F)(F)F (stereo not drawn) | 14 µM
21 | CC(C)(O)C(=O)NC1C2CC3CC(C2)CC1C3 (stereo not drawn) | 10 µM
22 | CC(C)(O)C(=O)N1CCC(Cc2ccccc2)CC1 | 150 µM
23 | O=C(NC1C2CC3CC(C2)CC1C3)C(O)(C(F)(F)F)C(F)(F)F (stereo not drawn) | 17 µM
24 | O=C(Nc1ccccc1Cl)C(Cl)Cl | 47 µM

Now from value to compound:

Row | IC50 | SMILES
25 | 23.9 µM | CC(O)(C(=O)N1CCCCC1)C(F)(F)F (stereo not drawn)
26 | 47 µM | C[C@@](O)(C(=O)N1CCCN(Cc2ccccc2)CC1)C(F)(F)F
27 | 2.59 µM | C[C@@](O)(C(=O)N1CCCN(c2cc(Cl)ccn2)CC1)C(F)(F)F
28 | 15 µM | C[C@@H]1CN(C(=O)[C@@](C)(O)C(F)(F)F)CCN1C(=O)c1ccc(C(=O)c2ccccc2)cc1 (stereo in doubt; 11r)
29 | 0.0091 µM | C[C@@H]1CN(C(=O)[C@@](C)(O)C(F)(F)F)[C@@H](C)CN1/C(=N/C#N)Oc1ccccc1
30 | 0.036 µM | C[C@@H]1CN(C(=O)[C@@](C)(O)C(F)(F)F)CCN1S(=O)(=O)c1ccc(C(C)(C)C)cc1
31 | 19.9 µM | C[C@@](O)(C(=O)N1CCN(Cc2ccccc2)CC1)C(F)(F)F
32 | 5.02 µM | C[C@@](O)(C(=O)N1CCN(C(=O)c2cccc3ccccc23)CC1)C(F)(F)F
33 | 5.56 µM | C[C@@](O)(C(=O)N1CCN(S(=O)(=O)c2ccccc2)CC1)C(F)(F)F
34 | 2.16 µM | CC(O)(C(=O)N1CCC(Cc2ccccc2)CC1)C(F)(F)F (stereo not drawn)
35 | 0.0033 µM | C[C@@H]1CN(C(=O)[C@@](C)(O)C(F)(F)F)[C@@H](C)CN1C(=O)c1cc(Cl)cc(Cl)c1
36 | 0.064 µM | C[C@@H]1CN(C(=O)[C@@](C)(O)C(F)(F)F)CCN1C(=O)C1CCCCC1
37 | 5.62 µM | C[C@@](O)(C(=O)N1CCCN(C(=O)c2ccccc2)CC1)C(F)(F)F
38 | 2 µM | CC1CCCCN1C(=O)[C@@](C)(O)C(F)(F)F (stereo partly drawn)
39 | 3.1 µM | CCCC1CCN(C(=O)[C@@](C)(O)C(F)(F)F)CC1
40 | 0.039 µM | Cc1cc(C)c(S(=O)(=O)N2CCN(C(=O)[C@@](C)(O)C(F)(F)F)C[C@H]2C)c(C)c1

Row | IC50 | SMILES
41 | 17 µM | CC(C)[C@H]1CN(C(=O)c2ccc(C#N)cc2)[C@H](C)CN1C(=O)[C@@](C)(O)C(F)(F)F
42 | 6.2 µM | C[C@@](O)(C(=O)NC1CCCCC1)C(F)(F)F
43 | 0.013 µM | C[C@@H]1CN(C(=O)[C@@](C)(O)C(F)(F)F)[C@@H](C)CN1C(=O)C1CCCCC1
44 | 0.021 µM | C[C@@H]1CN(C(=O)[C@@](C)(O)C(F)(F)F)CCN1C(=O)OCc1ccccc1
45 | 0.173 µM | C[C@@H]1CN(C(=O)[C@@](C)(O)C(F)(F)F)CCN1C(=O)c1ccccc1
46 | 75 µM | CCCC1CCN(C(=O)[C@](C)(O)C(F)(F)F)CC1
47 | > 300 µM | C[C@@H]1CN(Cc2ccccc2)[C@@H](C)CN1C(=O)[C@@](C)(O)C(F)(F)F
48 | 0.028 µM | C[C@@H]1CN(C(=O)[C@@](C)(O)C(F)(F)F)CCN1C(=O)c1cc(Cl)cc(Cl)c1
49 | 0.0143 µM | C[C@@H]1CN(C(=O)[C@@](C)(O)C(F)(F)F)[C@@H](C)CN1C(=O)OCc1ccccc1
50 | 31.7 µM | C[C@@](O)(C(=O)N1CCN(C(=O)c2ccccc2)CC1)C(F)(F)F
51 | > 1 µM | C[C@@H]1CN(C(=O)[C@@](C)(O)C(F)(F)F)CCN1Cc1ccccc1
52 | 0.034 µM | C[C@@H]1CN(C(=O)[C@@](C)(O)C(F)(F)F)CCN1C(=O)c1ccc(C(=O)c2ccccc2)cc1 (stereo in doubt; 11g)
53 | 0.019 µM | COC(=O)c1ccc(C(=O)N2C[C@H](C)N(C(=O)[C@@](C)(O)C(F)(F)F)C[C@H]2C)cc1
54 | 2.84 µM | C[C@@](O)(C(=O)N1CCN(c2cc([N+](=O)[O-])ccn2)CC1)C(F)(F)F
55 | 6.7 µM | C[C@@](O)(C(=O)N1CCN(C(=O)c2ccc(C#N)cc2)CC1)C(F)(F)F
56 | 0.049 µM | C[C@@H]1CN(C(=O)[C@@](C)(O)C(F)(F)F)CCN1/C(=N/C#N)Oc1ccccc1

organism: Homo sapiens; experiment: Effective concentration required to increase the oxidation of lactate in cellular assay using Human Skin Fibroblasts; format: functional
Summary of the method: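 Human fibroblasts harvested with trypsin 2-4 days post-confluence and assayed in suspension ((3.5-5) × 10^5 cells per tube) with test compound or solvent control. Equilibrated at 37 °C, then started with DMEM-S containing 25 µM lactate and 0.2 µCi/mL d,l-[1-14C]lactate. Gassed with 95% O2/5% CO2 and shaken 25 min at 37 °C. Stopped with TCA; released 14CO2 trapped and counted by scintillation. EC50 ± standard error.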

Row | SMILES | EC50
57 | C[C@@](O)(C(=O)Nc1ccccc1Cl)C(F)(F)F | 5.4 µM
58 | CC(O)(C(=O)N1CCC(Cc2ccccc2)CC1)C(F)(F)F (stereo not drawn) | 29 µM
59 | C[C@@H]1CN(C(=O)[C@@](C)(O)C(F)(F)F)CCN1C(=O)c1ccc(C(=O)c2ccccc2)cc1 (stereo in doubt; 11g) | 0.473 µM

system: Rattus norvegicus; experiment: In vivo %control of lactate in normal Sprague-Dawley rats after 2 hr at a dose of 300 umol/Kg; Not active; format: functional, organism-based
Summary of the method: (§2)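 Male Sprague-Dawley rats, about 200 g, randomly assigned to groups (n = 6/group) and fasted 24 h. Single oral dose of compound in 0.5% carboxymethylcellulose/0.2% Tween-80 (1 mL/100 g), or vehicle alone. Blood taken 2 h post-dose into heparin/fluoride tubes; lactate measured on a biochemistry analyzer. Expressed as percent of vehicle control; groups compared by two-tailed unpaired t-test.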

Row | SMILES | NA
60 | C[C@@](O)(C(=O)Nc1ccccc1Cl)C(F)(F)F | inactive
61 | CC(O)(C(=O)N1CCC(Cc2ccccc2)CC1)C(F)(F)F (stereo not drawn) | inactive
62 | C[C@@](O)(C(=O)NC1C2CC3CC(C2)CC1C3)C(F)(F)F (stereo partly drawn) | inactive

system: Rattus norvegicus; experiment: In vivo %control of lactate in normal Sprague-Dawley rats after 2 hr at a dose of 30 umol/Kg; format: functional; summary of the method: as §2

Row | SMILES | Control
63 | C[C@@H]1CN(C(=O)[C@@](C)(O)C(F)(F)F)CCN1C(=O)C1CCCCC1 | 77%
64 | C[C@@H]1CN(C(=O)[C@@](C)(O)C(F)(F)F)CCN1C(=O)c1ccc(C(=O)c2ccccc2)cc1 (stereo in doubt; 11g) | 66%
65 | C[C@@H]1CN(C(=O)[C@@](C)(O)C(F)(F)F)CCN1/C(=N/C#N)Oc1ccccc1 | 65%

molecular target: Pyruvate dehydrogenase kinase (Rattus norvegicus) (UniProt Q63065+A6IPZ9+Q64536+O54937); experiment: Inhibition of Pyruvate Dehydrogenase Kinase (PDHK) receptor from rats; Inactive; format: protein assay; summary of the method: as §1

Row | SMILES | IA
66 | CNS(=O)(=O)N1CCC(Cc2ccccc2)CC1 | inactive
67 | CC1(C(F)(F)F)OC(=O)N(C2CCCCC2)C1=O (stereo in doubt; 9) | inactive
68 | COC(C)(C(=O)NC1C2CC3CC(C2)CC1C3)C(F)(F)F (stereo not drawn) | inactive
69 | CNC(=O)N1CCCCC1 | inactive
70 | CC(C)NC(=O)N1CCC(Cc2ccccc2)CC1 | inactive
71 | O=C(Nc1ccc(Cl)cc1)N1CCC(Cc2ccccc2)CC1 | inactive
72 | CCCC1CCN(C(=O)C(C)(OC)C(F)(F)F)CC1 (stereo not drawn) | inactive
73 | CC1(C(F)(F)F)OC(=O)N(C2CCCCC2)C1=O (stereo in doubt; 8) | inactive
74 | CC(=O)C(=O)NC1C2CC3CC(C2)CC1C3 (stereo not drawn) | inactive
75 | CNS(=O)(=O)NC1C2CC3CC(C2)CC1C3 (stereo not drawn) | inactive
76 | CC(=O)N1CCCCC1 | inactive
77 | CNS(=O)(=O)Nc1ccccc1Cl | inactive
78 | COC(C)(C(=O)Nc1ccccc1Cl)C(F)(F)F (stereo not drawn) | inactive
79 | CC(Oc1ccccc1)(C(=O)NC1CCCCC1)C(F)(F)F (stereo not drawn) | inactive
80 | CC(C)CC(Cl)C(=O)N1CCC(Cc2ccccc2)CC1 (stereo not drawn) | inactive

More lines, now with the values ahead:

Row | IA | SMILES
81 | inactive | C[C@@H]1CN(C(=O)[C@@](C)(O)C(F)(F)F)CCN1
82 | inactive | C[C@@](O)(C(=O)N1CCNCC1)C(F)(F)F
83 | inactive | C[C@@H]1CN(Cc2ccccc2)[C@@H](C)CN1C(=O)[C@@](C)(O)C(F)(F)F
